Screening results from PubChem BioAssay.
The list is not random: actives were taken first. Their share in the collection is about 5.9%.
T cruzi growth-1: T. cruzi proliferation inhibition; inhibition, % at 8.34 µM; T. cruzi beta-gal in NIH3T3, GalScreen luminescence, 90 h; AID 624255; 77,000 compounds, 5.9% hits;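 active means mean inhibition above about 93%, with at least 55% of replicates each passing it, limit read from the data, passing the limit was not always enough; inconclusive means only one of those two conditions holds; inactive means neither condition holds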
IDH1 mut inh: IDH1 R132H (human) inhibition; O75874; IDH1 R132H reductase, diaphorase/resazurin fluorescence, 60 min; inhibition, % at 10 µM; 70,000 compounds, 0.18% hits; AID 624101; in the data active means inhibition above about 34%; inconclusive means no clear call, values can overlap the other calls; inactive means below about 11%;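 further: 0% = DMSO and 100% = no enzyme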
Target sequence (O75874 whole entry R132H): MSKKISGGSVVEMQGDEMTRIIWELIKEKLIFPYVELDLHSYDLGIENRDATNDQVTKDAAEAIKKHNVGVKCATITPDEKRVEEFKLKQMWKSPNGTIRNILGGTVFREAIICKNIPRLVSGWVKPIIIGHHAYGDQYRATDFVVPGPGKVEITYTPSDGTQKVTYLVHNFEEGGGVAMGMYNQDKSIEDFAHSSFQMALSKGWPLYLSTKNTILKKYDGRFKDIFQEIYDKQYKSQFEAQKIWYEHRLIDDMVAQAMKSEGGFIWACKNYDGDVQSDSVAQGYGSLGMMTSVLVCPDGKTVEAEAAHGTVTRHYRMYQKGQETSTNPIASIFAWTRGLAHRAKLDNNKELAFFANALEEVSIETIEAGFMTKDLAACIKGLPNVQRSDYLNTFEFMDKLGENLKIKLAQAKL
KDM4C inh: blocks human GASC-1 (KDM4C) demethylase activity; Q9H3R0; inhibition, % at 12.5 µM; 96,000 compounds, 0.15% hits; GST-KDM4C 2-372, H3K9me3 peptide, LANCE TR-FRET;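 active means mean replicate inhibition above about 25%, with at least 55% of replicates also reaching it, limit read from the data, passing the limit was not always enough; inconclusive means only one of those two conditions met; inactive means neither condition met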
Target sequence (Q9H3R0 2-372 limits assumed): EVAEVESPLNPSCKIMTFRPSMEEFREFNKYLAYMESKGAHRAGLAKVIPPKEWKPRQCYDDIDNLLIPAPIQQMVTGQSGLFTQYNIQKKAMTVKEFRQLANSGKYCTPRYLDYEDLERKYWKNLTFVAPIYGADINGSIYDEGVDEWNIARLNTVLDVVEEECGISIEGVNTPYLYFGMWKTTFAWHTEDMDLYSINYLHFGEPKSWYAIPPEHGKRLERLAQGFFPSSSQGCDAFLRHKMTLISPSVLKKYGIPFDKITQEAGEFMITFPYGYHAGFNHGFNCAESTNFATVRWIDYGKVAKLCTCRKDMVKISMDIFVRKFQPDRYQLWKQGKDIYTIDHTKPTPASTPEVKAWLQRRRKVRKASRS
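System: N-terminal GST-fused human GASC-1 (KDM4C) fragment, residues 2-372; amount: enzyme final amount 10 nM; incubation: reaction 30 min RT, detection step 1 h RT; medium: HEPES buffer, pH 7.5, plus ascorbate; technique: LANCE TR-FRET, Eu antibody, ULight-streptavidin, EDTA, ex 340 nm, em 618/671 nm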
Pf Dd2 growth: inhibitors of Plasmodium falciparum Dd2 growth; P. falciparum Dd2 growth, SYBR Green, 72 h; stronger effect = lower value; activity change, % at 10 µM; 94,000 compounds, 2.3% hits; AID 1159554; in the data active means activity change below about -80%; inconclusive means no clear call, values can overlap the other calls
T cruzi growth-2: inhibitors of T. cruzi proliferation | inhibition, % at 8.35 µM | 5,600 compounds, 72% hits | AID 651739 | shares compounds with T cruzi growth-1 | T. cruzi beta-gal in NIH3T3, GalScreen luminescence, 90 h;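 active means mean replicate inhibition above about 95% and at least 55% of replicates individually reaching it, limit read from the data; inconclusive means only one of the two criteria is met; inactive means neither criterion is met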
T cruzi growth-3: blocks T. cruzi growth in NIH3T3 host cells. shares compounds with T cruzi growth-1. 5,600 compounds, 21% hits. T. cruzi beta-gal in NIH3T3, GalScreen luminescence, 90 h. inhibition, % at 2.09 µM;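 active means mean inhibition above about 95%, with at least 55% of replicates also reaching it, limit read from the data; inconclusive means meets just one of the two conditions; inactive means meets neither condition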;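 further: plate controls were neutral control median for no effect and positive control median for full effect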
NIH3T3 tox: cytotoxicity in mouse NIH/3T3 fibroblasts | shares compounds with T cruzi growth-1 | NIH/3T3 viability, CellTiter-Glo ATP luminescence, 90 h | cytotoxicity (signal decrease), % at 8.35 µM | 5,600 compounds, 14% hits | AID 651742;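 active means mean signal decrease across replicates above about 35% based on untreated-well scatter, with enough replicates individually passing, limit read from the data; inconclusive means no rule stated though some were filed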;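 further: 0% = median of neutral control wells and 100% = median of positive control wells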
3T3 cytotox 2: kills mouse NIH/3T3 fibroblasts; shares compounds with T cruzi growth-1; NIH/3T3 viability, CellTiter-Glo ATP luminescence, 90 h; inhibition, % at 24.9 µM; 5,600 compounds, 56% hits;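 active means mean loss of cell viability signal at or above a set limit, and enough replicates individually reaching it; inconclusive means meets only the mean limit or only the replicate share; inactive means meets neither condition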;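 further: 0% = median of neutral control wells and 100% = median of positive control wells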
* = called active by the depositor; ? = inconclusive; nt = no result shown.

SMILES	T cruzi growth-1	IDH1 mut inh	KDM4C inh	Pf Dd2 growth	T cruzi growth-2	T cruzi growth-3	NIH3T3 tox	3T3 cytotox 2
CN1c2ccc(-c3cccc(C#N)c3)cc2[C@H]2[C@H](CCN2C(=O)Cc2ccccn2)[C@H]1CO	101.8*	nt	1.7	-37.6	107.1*	60.9	5.9	16.0
CN1C(=O)c2cc(NC(=O)Cc3cccs3)ccc2OC[C@@H]2O[C@@H](CC(=O)N[C@H]3CCN(Cc4ccccc4)C3)CC[C@H]21	82.2	nt	-2.1	nt	nt	nt	nt	nt
C[C@@H]1CN([C@H](C)CO)C(=O)c2cc(NS(=O)(=O)c3ccc(F)cc3)ccc2O[C@@H](C)CCCCO[C@H]1CN(C)C(=O)C1CCCCC1	?	nt	-2.7	-61.0	101.0*	63.4	-7.3	-6.1
CCCC#Cc1ccc([C@H]2[C@H](C#N)N(C(=O)C3CC3)[C@H]2CO)cc1	105.7*	nt	-0.9	-23.8	107.0*	89.1	-3.6	32.0*
Cc1ccc(S(=O)(=O)Nc2ccc3c(c2)C(=O)N([C@H](C)CO)C[C@@H](C)[C@@H](CN(C)S(=O)(=O)c2ccccc2)OCCCC[C@@H](C)O3)cc1	nt	-0.1	11.6	-63.7	nt	nt	nt	nt
COc1ccc(C#Cc2ccc3c(c2)O[C@H](CN(C)C(=O)NC2CCCCC2)[C@H](C)CN([C@H](C)CO)S3(=O)=O)cc1	?	-1.6	-3.0	-61.0	?	113.1*	-9.3	7.9
C[C@H](CO)N1C[C@H](C)[C@H](CN(C)Cc2ccc(C(=O)Nc3ccccc3N)cc2)Oc2c(NC(=O)Nc3ccc(F)cc3)cccc2C1=O	nt	0.6	0.8	-79.1	nt	nt	nt	nt
C[C@@H](O)C#Cc1ccc([C@H]2[C@H](CO)N3CCCCN(C(=O)c4cccc(F)c4)C[C@@H]23)cc1	97.5*	nt	-1.0	-21.3	106.8*	78.7	4.2	49.6*
COc1cc2c(cc1NC(=O)C(C)Oc1cccc(Cl)c1)oc1ccccc12 (configuration not stated)	nt	0.0	nt	nt	nt	nt	nt	nt
COc1ccc(-c2ccc([C@@H]3[C@H]4CN(C(=O)c5ccc(F)cc5)CCCCN4[C@H]3CO)cc2)cc1	71.2	nt	1.2	-21.4	nt	nt	nt	nt
C[C@H](CO)N1C[C@H](C)[C@@H](CN(C)C)Oc2c(NC(=O)CCCCCC(=O)Nc3ccccc3N)cccc2C1=O	nt	nt	0.2	nt	nt	nt	nt	nt
COc1ccc(S(=O)(=O)Nc2ccc3c(c2)C(=O)N([C@H](C)CO)C[C@@H](C)[C@@H](CN(C)S(=O)(=O)c2ccc(Cl)cc2)OCCCC[C@H](C)O3)cc1	99.5*	-0.3	3.8	-72.0	101.8*	?	-31.5	0.6
COc1ccccc1-c1cnc2c(c1)C(=O)N([C@H](C)CO)C[C@@H](C)[C@@H](CN(C)Cc1cccc(F)c1)O2	46.8	-1.9	-1.3	-9.5	nt	nt	nt	nt
COc1ccc(S(=O)(=O)N2C[C@@H](O)COC[C@@H]3O[C@@H](CC(=O)NCc4ccc(Cl)c(Cl)c4)CC[C@H]32)cc1	168.4*	nt	-1.5	-3.6	88.7	23.5	25.0	42.1*
COCC#Cc1ccc2c(c1)O[C@H](CN(C)Cc1cncnc1)[C@@H](C)CN([C@@H](C)CO)S2(=O)=O	-3.6	-1.8	-2.9	-7.4	nt	nt	nt	nt
C[C@H]1CN([C@@H](C)CO)C(=O)Cc2cc(NC(=O)Cc3cn(C)c4ccccc34)ccc2O[C@H]1CN(C)C(=O)Nc1cccc2ccccc12	28.5	-1.0	-1.1	-33.2	nt	nt	nt	nt
CC(C)NC(=O)Nc1cccc2c1O[C@@H](CN(C)Cc1ccc(C(=O)Nc3ccccc3N)cc1)[C@@H](C)CN([C@H](C)CO)C2=O	nt	-0.3	-0.9	-45.0	nt	nt	nt	nt
CN(C)C(=O)c1ccc(-c2ccc([C@H]3[C@@H](CO)N4CCCCN(S(C)(=O)=O)C[C@@H]34)cc2)cc1	98.2*	nt	-1.0	24.1	44.4	2.9	-1.1	5.2
N#C[C@H]1[C@@H](c2ccc(C3=CCCCC3)cc2)[C@H](CO)N1S(=O)(=O)c1cccc(F)c1	100.0*	nt	1.0	-17.9	100.3*	63.7	44.7*	103.3*
COc1ccc(-c2cc(=O)[nH]c(SCC(=O)Nc3ccc(Br)cc3)n2)cc1	nt	-0.1	nt	nt	nt	nt	nt	nt
Cc1ccc(S(=O)(=O)N(C)C[C@@H]2Oc3cc(-c4cccc(F)c4)ccc3S(=O)(=O)N([C@H](C)CO)C[C@@H]2C)cc1	127.1*	nt	0.2	-53.0	105.0*	?	?	42.6*
C=CC1CN(C=O)CCC1CCC(=O)c1ccnc2ccccc12 (configuration not stated)	nt	-0.3	nt	nt	nt	nt	nt	nt
O=C(c1ccccc1F)N1CC[C@@H]2[C@H](CO)Nc3ccc(C#Cc4ccc(F)cc4)cc3[C@@H]21	12.2	nt	-0.6	-16.6	nt	nt	nt	nt
COc1ccccc1CNC(=O)C[C@@H]1C[C@@H]2c3cc(NC(=O)Nc4ccc(C(F)(F)F)cc4)ccc3O[C@@H]2[C@H](CO)O1	125.4*	0.2	-2.1	-23.7	111.4*	66.5	4.1	27.5
COc1ccc(S(=O)(=O)N2CCCCN3[C@H](C2)[C@@H](c2ccc(C#CCC(C)C)cc2)[C@@H]3CO)cc1	64.9	nt	-0.4	-18.0	nt	nt	nt	nt
SMILES	T cruzi growth-1	IDH1 mut inh	KDM4C inh	Pf Dd2 growth	T cruzi growth-2	T cruzi growth-3	NIH3T3 tox	3T3 cytotox 2
Cc1cccc(-n2c3c(c(=O)[nH]c2=S)C(NC(=O)CN2CCCC2=O)(C(F)(F)F)C(=O)N3)c1 (configuration not stated)	nt	7.0	nt	nt	nt	nt	nt	nt
C[C@@H]1CN([C@H](C)CO)C(=O)CCCn2cc(nn2)CO[C@H]1CN(C)C(=O)c1ccc(N2CCN(C)CC2)cc1	-5.3	-0.1	1.1	-2.3	nt	nt	nt	nt
CN1C(=O)c2cc(NC(=O)Nc3ccc(Cl)cc3)ccc2OC[C@@H]2O[C@H](CC(=O)NCCN3CCCCC3)CC[C@@H]21	102.9*	nt	1.0	-22.8	108.5*	79.0	-0.4	8.2
C[C@H](CO)N1C[C@H](C)[C@@H](CN(C)Cc2ccc(C(F)(F)F)cc2)Oc2ccc(NC(=O)Cc3ccccc3)cc2CC1=O	105.8*	2.4	-1.2	-20.5	94.7	100.8*	-1.4	103.9*
O=C(Nc1ccccc1)N1CCCCN2[C@H](C1)[C@H](c1ccc(C3=CCCCC3)cc1)[C@@H]2CO	110.2*	nt	-0.8	-74.1	108.9*	78.2	16.5	79.2*
O=S(=O)(Cc1ccccc1)N1CCCCN2[C@H](C1)[C@H](c1ccc(-c3ccc(F)cc3)cc1)[C@@H]2CO	110.1*	nt	0.1	7.3	101.4*	40.7	13.7	104.8*
COc1ccc2c3c(n(C)c2c1)[C@H](CO)NCC31CN(CC2CCOCC2)C1	nt	nt	-1.5	4.5	nt	nt	nt	nt
COCC(=O)NC[C@@H]1[C@H](c2ccc(C3=CCCC3)cc2)[C@@H](CO)N1C(C)=O	107.9*	nt	1.2	10.3	-25.9	-21.7	-1.8	-2.2
O=C(NO)c1ccc(C(=O)N/N=C/c2cc(O)ccc2[N+](=O)[O-])cc1	nt	-0.2	nt	nt	nt	nt	nt	nt
CC(C)C#Cc1ccc([C@@H]2[C@H](C#N)N(C(=O)c3cccc(F)c3)[C@H]2CO)cc1	?	nt	2.6	-28.0	92.4	106.3*	16.5	78.5*
C[C@@H]1CN([C@@H](C)CO)C(=O)Cc2cc(NC(=O)Nc3cccc4ccccc34)ccc2O[C@H]1CN(C)Cc1ccc(Oc2ccccc2)cc1	?	-0.2	-2.5	-47.0	105.1*	107.5*	21.4	20.5
CNC(=O)C[C@@H]1CC[C@H]2[C@@H](COc3ccc(NC(=O)c4ccc5c(c4)OCO5)cc3C(=O)N2C)O1	111.0*	nt	-2.0	-30.9	-2.7	-14.8	-3.0	-0.9
